Assay [1] can be described thus: OD615 S. cerevisiae growth inhibition, permissive medium, pilot counter-assay, permissive growth control for S. cerevisiae lifespan shortening project (AID 705;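 active = growth inhibition above 25% in both replicates, a cutoff set 3 SD above the mean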). The conditions noted are these: OD615, 24 h, at 10 µM, stronger effect = higher value. The method in brief:
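Test system: Saccharomyces cerevisiae strain carrying genetically modified DeaD replicative-lifespan system; buffer or medium: SC raffinose/galactose permissive medium; dosing: one dose 10 µM, DMSO 0.25% final; times: 24 h exposure, 30 °C; measured by: OD at 615 nm; read-out basis: growth inhibition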

Assay [2] can be described thus: Restrictive medium S. cerevisiae growth inhibition, OD615, pilot screen of yeast lifespan reduction project, restrictive growth control (AID 706;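 active = growth inhibition above a set limit, 3 SD over mean compound inhibition, in both replicates, cut at about 43% in these data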;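 also: modified DeaD lifespan yeast strain shifted to restrictive glucose medium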). Particulars: OD615, 48 h, at 10 µM, stronger effect = higher value. The essentials:
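material = engineered S. cerevisiae DeaD strain | buffer or medium = glucose-based CSMM-D restrictive medium | dosing = one concentration, 10 µM final, 0.25% DMSO | schedule = 4 h pre-growth plus 48 h compound exposure, 30 °C | detection = OD615 absorbance reading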

The nature of assay [3]: viability gain of MRP-1-high H69AR cells under doxorubicin, pilot screen, MRP-1 activator project, CellTiter-Glo, duplicate (AID 807).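 Also: compound pretreatment 18-22 h then 72 h combined with doxorubicin; 0% = doxorubicin alone and 100% = vehicle without doxorubicin.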 Particulars: H69AR viability with doxorubicin, CellTiter-Glo luminescence; at 10 µM; stronger effect = higher value.
A short description of assay [4]: growth suppression of beta-catenin knockout HCT116, pilot screen, human colon tumor cells (AID 823;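 active = cell viability at or below a set limit in both duplicate runs, the limit being the all-compound median minus 4 SD, cut at about 23% in these data, passing the limit was not always enough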;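 also: 0% = wells killed by 20 µM Hyamine and 100% = untreated DMSO cell wells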). Particulars: CellTiter-Glo, 60 h, at 10 µM, stronger effect = lower value. A general note: In ATP-based viability assays light output follows the ATP content of the culture.
Assay [5] can be described thus: growth suppression of PTEN-deleted HCT116, pilot screen, cell-based, HCT116 clonal line, CellTiter-Glo (AID 824;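 active = viability at or below 27.92% in each of two runs, the all-compound median minus 4 SD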;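 also: 0% = 20 µM Hyamine control and 100% = vehicle cell control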). Particulars: 60 h, at 10 µM, stronger effect = lower value.
The nature of assay [6]: inhibitors of the yeast RAM network, pilot screen, dse1pr::URA3 reporter, 5-FOA selection (AID 869;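 active = inhibition over a set limit, the all-compound mean plus 3 SD, in both replicate runs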;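 also: 0% = DMSO wells with no growth and 100% = 10 µM 1-NA-PP1 with full growth; RAM network block rescues cells from 5-FOA so hits raise OD615 growth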). The conditions noted are these: S. cerevisiae dse1pr::URA3 5-FOA growth, OD615, 2 d; at 10 µM; stronger effect = higher value; strain carries analog-sensitive mutant Cbk1 kinase.
Assay [7] is described as follows: RAM signaling pathway blockade in yeast – S. cerevisiae, Pdr1DBD-CYC8 efflux-inhibited sensitized strain, primary screen (AID 1298;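 active = RAM network inhibition above 8.4% in each of two replicates, 3 SD over the compound average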;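 also: 0% = DMSO untreated cells without growth and 100% = 10 µM 1-NA-PP1 full growth; higher means more yeast growth rescued from 5-FOA killing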). Particulars: S. cerevisiae cbk1-as DSE1-URA3 strain, 5-FOA growth OD615, 2 d; at 50 µM; stronger effect = higher value.

A number with no mark means an inactive call. Results filed as inconclusive are left out. Activity calls are given as the source filed them.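 The calls were made as follows, unless noted: active = viability increase at or above a cutoff of the median across tested compounds plus 3 SD (cut at about 8.5% in these data, passing the limit was not always enough); inconclusive = some gains above the cutoff, reason not given; inactive = the rest.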

One may read the viability as a read-out of living cells in per cent, often relative to untreated cells. By inhibition is commonly meant the drop in the measured response relative to a control, in per cent.

Take `CCOC(=O)N1CCN(C(=O)C2CCCN(c3nc4ccc(OCC)cc4s3)C2)CC1` (stereo unspecified): the growth inhibition in assay [1] is -6.49%; in assay [2], -7.45%. Further, the viability increase in assay [3] was -1.32%. For the same molecule, the viability in assay [4] was 90.6%; in assay [5] it was 89.7%. Besides, in assay [6], the inhibition was 0.33%. Further, in assay [7], the RAM network inhibition is 5.16%.

With `CCCCn1c(CCNC(=O)CCC)nc2ccccc21`, the values for the growth inhibition in assay [1] and in assay [2] were -9.84% and 4.55%, respectively. The viability increase in assay [3] was -0.74%. Also, the viability in assay [4] was 99.1%; in assay [5] it was 108%. In addition, in assay [6], the inhibition is 2.43%. Moreover, in assay [7], the RAM network inhibition was -0.53%.

As for `CCOC(=O)CC(=O)Nc1ccc(C(=O)OCC)cc1`, the growth inhibition in assay [1] is 4.17%; in assay [2] it was 7.02%. The viability increase in assay [3] is 1.09%. Further, the viability in assay [4] is 101%; in assay [5] it was 105%. Also, the inhibition in assay [6] is 1.54%. Besides, in assay [7], the RAM network inhibition is 4.84%.

For the molecule `NC(=O)c1cc(S(=O)(=O)Nc2cccc(F)c2)co1`, the growth inhibition in assay [1] is -17.4%; in assay [2], -9.41%. The viability increase in assay [3] was -0.8%. The viability in assay [4] and in assay [5] was 103% throughout. Moreover, in assay [6], the inhibition was 1.69%. Besides, in assay [7], the RAM network inhibition is 2.85%.

For `O=C(NCC1CCCO1)c1ccc2c(c1)N(Cc1ccccc1)C(=O)CS2=O` (stereo unspecified), the values for the growth inhibition in assay [1] and in assay [2] were -1.31% and 8.91%, respectively. In assay [3], the viability increase is -0.66%. Besides, the viability in assay [4] is 91.2%; in assay [5], 88.3%. Also, in assay [6], the inhibition is 1.06%. In assay [7], the RAM network inhibition is 0.78%.

Regarding `Cn1c(NC(=O)c2cccs2)cc(=O)n(C)c1=O`, the values for the growth inhibition in assay [1] and in assay [2] were 7.14% and 0.885%, respectively. In assay [3], the viability increase was -1.55%. Further, the viability in assay [4] was 107%; in assay [5], 95.5%. Also, in assay [6], the inhibition was 0.13%. Also, the RAM network inhibition in assay [7] was -1.35%.

For `CCCCC(CC)CNC(=O)CCS(=O)(=O)c1cccc2nsnc12` (stereo unspecified), the growth inhibition in assay [1] is -14.8%; in assay [2] it was -21.5%. The viability increase in assay [3] was -2.97%. Moreover, the viability in assay [4] is 85.7%; in assay [5], 91.7%. In addition, the inhibition in assay [6] was 3.19%. Also, in assay [7], the RAM network inhibition was 4.78%.

Take `Cc1cc(C)c2c(CC(=O)O)coc2c1`: the results for the growth inhibition in assay [1] and in assay [2] were -5.72% and 10.2%, respectively. Moreover, the viability increase in assay [3] is 0.24%. Moreover, the viability was 93.9% in assay [4] and 105% in assay [5]. For the same molecule, the inhibition in assay [6] was 2.03%. Further, the RAM network inhibition in assay [7] is 0.98%.

On to `CCc1ccc(-c2nc(C(N)=O)c3[nH]c(=O)n(-c4ccccc4OC)c3n2)cc1`, for which the growth inhibition is -5.67% in assay [1] and -2.13% in assay [2]. The viability increase in assay [3] is -8.43%. Besides, the values for the viability in assay [4] and in assay [5] were 15.6% (active) and 24% (active), respectively. Moreover, in assay [6], the inhibition is 2.18%. The RAM network inhibition in assay [7] was 10.7%.

`CC1CC(C)CN(C(=O)CSc2nnc(-c3ccc(F)cc3)o2)C1` (stereo unspecified): the growth inhibition in assay [1] is -2.08%; in assay [2], 5.43%. For the same molecule, the viability increase in assay [3] was -0.28%. Moreover, the viability in assay [4] was 94.5%; in assay [5], 99.8%. The inhibition in assay [6] was 0.645%. Also, the RAM network inhibition in assay [7] was 2.78%.

With `O=C(CCNS(=O)(=O)c1cccc2nsnc12)NC1CCN(Cc2ccccc2)CC1`, the growth inhibition in assay [1] was -3.28%; in assay [2] it was -9.7%. Also, in assay [3], the viability increase was -2.01%. Besides, the viability was 87% in assay [4] and 89% in assay [5]. Moreover, the inhibition in assay [6] was -0.175%. Besides, in assay [7], the RAM network inhibition is 5.02%.

Regarding `Cc1ccc(CN2CCNC(=O)C2CC(=O)O)o1` (stereo unspecified), the growth inhibition in assay [1] was -8.29%; in assay [2], 2.8%. For the same molecule, the viability increase in assay [3] was -0.83%. The viability in assay [4] is 105%; in assay [5], 104%. In assay [6], the inhibition was 1.5%. Further, the RAM network inhibition in assay [7] was 2.4%.

For `COc1ccc2ccccc2c1C1CC(=O)N2CN(Cc3ccco3)CSC2=C1C#N` (stereo unspecified), the values for the growth inhibition in assay [1] and in assay [2] were 1.42% and 16.4%, respectively. Further, the viability increase in assay [3] was -5.39%. Moreover, the viability is 82.5% in assay [4] and 80.9% in assay [5]. Moreover, the inhibition in assay [6] is 3.5%. Further, the RAM network inhibition in assay [7] was 3.82%.

Turning to `C=C(C)Cn1c(N2CCCC2)nc2c1c(=O)[nH]c(=O)n2C`, the growth inhibition was -1.91% in assay [1] and -5.8% in assay [2]. Besides, in assay [3], the viability increase was -1.97%. Besides, the viability in assay [4] was 108%; in assay [5], 96.6%. In addition, the inhibition in assay [6] is 1.32%. The RAM network inhibition in assay [7] was 2.05%.

Take `Cn1c(=O)c2c(nc(CN3CCOCC3)n2CCc2ccccc2)n(C)c1=O`: the growth inhibition was -8.53% in assay [1] and -15.8% in assay [2]. In addition, the viability increase in assay [3] is 3.73%. Moreover, the viability in assay [4] was 95%; in assay [5], 94.7%. Moreover, the inhibition in assay [6] was 1.48%. In assay [7], the RAM network inhibition was 0.56%.

In the case of `CC(=O)Oc1ccc(N2C(=O)C3C4C=CC(O4)C3C2=O)cc1` (stereo unspecified), the values for the growth inhibition in assay [1] and in assay [2] were 14.2% and 27.7%, respectively. Besides, the viability increase in assay [3] is -1.46%. For the same molecule, the viability in assay [4] was 92.1%; in assay [5], 101%. The inhibition in assay [6] is 2.19%. In addition, the RAM network inhibition in assay [7] was 0.14%.

As for `Cc1nc2ccccc2c2oc(C(=O)NCc3ccc4c(c3)OCO4)cc12`, the growth inhibition in assay [1] was -5.28%; in assay [2], -8.97%. In assay [3], the viability increase was -0.55%. In addition, the viability was 70.8% in assay [4] and 80.8% in assay [5]. Besides, in assay [6], the inhibition was 1.01%. Besides, the RAM network inhibition in assay [7] is 5.03%.

In the case of `CC1(C)Cc2c(C#N)c(N3CCCC3)nc(-c3ccco3)c2CO1`, the growth inhibition in assay [1] is -9.34%; in assay [2] it was -8.21%. Also, the viability increase in assay [3] is -5.07%. For the same molecule, the viability is 90.3% in assay [4] and 85.7% in assay [5]. Moreover, the inhibition in assay [6] was 1.39%. The RAM network inhibition in assay [7] was -1.01%.

Source of the values: PubChem BioAssay.
